{"data": "Measurements from different studies", "sample": "Caco-2"}
{"SMILES": "CO[C@@H](C[C@H]1C(C)=CC[C@@H]2[C@]3(C)C[C@H](O[C@@H]4O[C@@H](C)[C@H](OC(=O)c5cccc(O)c5)[C@@H](O[C@@H]5O[C@H](CO)[C@@H](O)[C@H](O)[C@H]5NC(C)=O)[C@H]4O)[C@@H](O)C(C)(C)[C@H]3CC[C@]21C)[C@H](N)C(=O)O.O=C(O)C(F)(F)F", "tested at": "5 µM", "time": "1 h", "Papp A→B [×10⁻⁶ cm/s]": 0.01}
{"SMILES": "C[C@H]1O[C@@H](O[C@H]2[C@@H](O)C[C@H](O[C@H]3[C@@H](O)C[C@H](O[C@H]4CC[C@@]5(C)[C@H](CC[C@@H]6[C@@H]5C[C@@H](O)[C@]5(C)[C@@H](C7=CC(=O)OC7)CC[C@]65O)C4)O[C@@H]3C)O[C@@H]2C)C[C@H](O)[C@@H]1O", "tested at": "10 µM", "time": "2 h", "pH": "pH 7.4", "Papp A→B [×10⁻⁶ cm/s]": 0.11}
{"SMILES": "CC(C)(C)NCC(O)COc1cccc2c1CC(O)C(O)C2 (stereo not shown)", "Papp A→B [×10⁻⁶ cm/s]": 0.0514}
{"SMILES": "COc1cccc2c(-c3ccccc3)cc(-c3ccc(-c4ccc(C(=O)O)cc4)[nH]3)nc12", "Papp A→B [×10⁻⁶ cm/s]": 2.42}
{"SMILES": "Cc1ncsc1-c1ccc(CNC(=O)[C@@H]2C[C@@H](O)CN2C(=O)[C@@H](NC(=O)C2(F)CC2)C(C)(C)C)c(OCCOc2ccc(CN3CCN(c4cc(-c5ccccc5O)nnc4N)CC3)cc2)c1", "time": "2 h", "pH": "pH 7.2", "Papp A→B [×10⁻⁶ cm/s]": 2.2}
{"SMILES": "CC(C)NCC(O)COc1cccc2ccccc12 (stereo not shown)", "tested at": "5 µM", "time": "1 h", "Papp A→B [×10⁻⁶ cm/s]": 19.3}
{"SMILES": "COCCc1ccc(OCC(O)CNC(C)C)cc1 (stereo not shown)", "pH": "pH 7.4", "Papp A→B [×10⁻⁶ cm/s]": 73.6}
{"SMILES": "O=C(O)CCc1ccc(Oc2ccc(-c3noc(-c4ccc(O)cc4)n3)cc2)cc1", "time": "2 h", "pH": "pH 7.4", "Papp A→B [×10⁻⁶ cm/s]": 18}
{"SMILES": "C[C@H]1O[C@@H](O[C@H]2[C@@H](O)C[C@H](O[C@H]3[C@@H](O)C[C@H](O[C@H]4CC[C@@]5(C)[C@H](CC[C@@H]6[C@@H]5C[C@@H](O)[C@]5(C)[C@@H](C7=CC(=O)OC7)CC[C@]65O)C4)O[C@@H]3C)O[C@@H]2C)C[C@H](O)[C@@H]1O", "Papp A→B [×10⁻⁶ cm/s]": 0.0218}
{"SMILES": "C=CC(=O)Nc1cc(Nc2nccc(-c3cn(C)c4ccccc34)n2)c(OC)cc1N(C)CCN(C)C", "pH": "pH 7.4", "Papp A→B [×10⁻⁶ cm/s]": 8.64}
{"SMILES": "CC#Cc1cncc(-c2ccc3c(c2)[C@@]2(N=C(C)C(N)=N2)[C@]2(CC[C@H](OC)CC2)C3)c1", "Papp A→B [×10⁻⁶ cm/s]": 34.8}
{"SMILES": "CCC(=O)N[C@H]1Cc2cccc(C(=O)OCOC(=O)C(CC)CC)c2OB1O", "tested at": "5 µM", "time": "2 h", "pH": "pH 7.4", "Papp A→B [×10⁻⁶ cm/s]": 8.25}
{"SMILES": "CCn1c(=O)c2c(nc(S)n2C)n(C)c1=O", "tested at": "10 µM", "time": "2 h", "Papp A→B [×10⁻⁶ cm/s]": 2.7}
{"SMILES": "COc1cc(F)ccc1-c1ncnc(Nc2cccc(CS(N)(=O)=O)c2)n1", "tested at": "2 µM", "time": "2 h", "pH": "pH 7.2", "Papp A→B [×10⁻⁶ cm/s]": 2.2}
{"SMILES": "Nc1nc2c(ncn2COCCO)c(=O)[nH]1", "tested at": "10 µM", "time": "2 h", "pH": "pH 7.4", "Papp A→B [×10⁻⁶ cm/s]": 0.0803}
{"SMILES": "CNC(=C[N+](=O)[O-])NCCSCc1ccc(CN(C)C)o1", "Papp A→B [×10⁻⁶ cm/s]": 0.4}
